Consider 64 compounds from PubChem BioAssay AID651654 (Broad Institute, 2012).

Hit rate of the full screen: of about 360,000 compounds, about 740 (0.21%) were called active.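 How the source made its calls: active means mean lysis activity across replicates of at least 80%, whatever share of replicates individually reach that level; inactive means mean lysis activity below 80%.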 The list comes from a sample in which actives are over-represented; it also holds similar structures and randomly drawn compounds.

This assay can be described thus: fungicidal lysis via adenylate kinase leakage – AK release luminescence, single concentration, primary screen (AID 651654). Conditions: C. neoformans lysis, 4 h, at 15 µM, stronger effect = higher value, normalised: neutral wells 0, clomiphene wells 100. The procedure, abridged:
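Assay system: Cryptococcus neoformans yeast cells / Dosing: single-point compound dose / Timing: 4 h at 37 °C static, read 1 h later / Measured by: luminescence of released adenylate kinase using an AK detection reagent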
Take `CCCC#Cc1cnc2c(c1)C(=O)N([C@H](C)CO)C[C@H](C)[C@H](CN(C)C(=O)c1cnccn1)O2`: the lysis activity was -1.04% (inactive).

Consider `COc1cccc(S(=O)(=O)N2C[C@@H](O)COC[C@H]3O[C@H](CC(=O)N4CCCCC4)CC[C@@H]32)c1`, for which the lysis activity was 52.9% (inactive).

As for `CCC(=O)Nc1ccc2c(c1)C(=O)N(C)[C@H]1CC[C@H](CC(=O)NC3Cc4ccccc4C3)O[C@H]1CO2`, the lysis activity is -0.192% (inactive).

For the compound `C[C@@H]1CN([C@@H](C)CO)C(=O)c2cc(NC(=O)CCCN(C)C)ccc2O[C@@H]1CN(C)Cc1ccncc1`, the lysis activity was 5.83% (inactive).

Turning to `CN1CCN(C(=O)c2cc3c(c(-c4cccc(-c5ccc(C(=O)N(C)C)cc5)c4)n2)[C@@H](CCO)N([S@](=O)C(C)(C)C)C3)CC1`, the lysis activity was -8.88% (inactive).

On to `CO[C@@H]1CN(C)C(=O)c2cc(NC(=O)C3CC3)ccc2OC[C@H](C)N(Cc2ccc(F)cc2)C[C@@H]1C`, for which the lysis activity is 0.205% (inactive).

For the compound `O=C(NC[C@@H]1[C@@H](c2ccccc2)[C@H](CO)N1C(=O)C1CCC1)NC1CCCC1`, the lysis activity is 94.8% (active).

Turning to `COC(=O)C[C@@H]1C[C@H]2c3cc(NC(=O)Nc4ccc(F)cc4)ccc3O[C@H]2[C@@H](CO)O1`, the lysis activity was -7.03% (inactive).

As to `C[C@@H]1CN([C@H](C)CO)C(=O)CCCn2cc(nn2)CO[C@@H]1CN(C)Cc1ccccc1C(=O)O`, the lysis activity was -0.638% (inactive).

Consider `CO[C@@H]1CN(C)C(=O)c2ccc(NS(=O)(=O)c3ccc(Cl)cc3)cc2OC[C@H](C)N(C(=O)NC(C)C)C[C@H]1C`, for which the lysis activity was -5.3% (inactive).

As to `C[C@@H]1CN([C@@H](C)CO)C(=O)Cc2cc(NC(=O)Nc3ccc4c(c3)OCO4)ccc2O[C@@H]1CN(C)CC1CCCCC1`, the lysis activity was 5.47% (inactive).

In the case of `O=C(C[C@@H]1CC[C@@H]2[C@H](COC[C@H](O)CN2Cc2cccc(-c3ccncc3)c2)O1)N1CCOCC1`, the lysis activity was -0.0585% (inactive).

For `C[C@H](CO)N1C[C@H](C)[C@@H](CN(C)Cc2ccccc2C(F)(F)F)OCc2cn(nn2)CCCC1=O`, the lysis activity was -8.12% (inactive).

As to `CC(=O)N(C)C[C@@H]1Oc2cc(-c3cncnc3)ccc2S(=O)(=O)N([C@@H](C)CO)C[C@H]1C`, the lysis activity was 0.747% (inactive).

Consider `COc1ccc(S(=O)(=O)Nc2ccc3c(c2)C(=O)N([C@@H](C)CO)C[C@H](C)[C@@H](CN(C)C(=O)Nc2ccc4c(c2)OCO4)OCCCC[C@@H](C)O3)cc1`, for which the lysis activity is 49.4% (inactive).

As to `CC(C)NC(=O)N[C@@H]1C=C[C@@H](CC(=O)N2CCCCC2)O[C@@H]1CO`, the lysis activity is 1.39% (inactive).

For the compound `COCC(=O)Nc1ccc2c(c1)C(=O)N(C)[C@@H]1CC[C@@H](CC(=O)NCc3cccc(F)c3)O[C@@H]1CO2`, the lysis activity is 1.56% (inactive).

As for `CCC(=O)N(C)C[C@@H]1Oc2ncc(C#CCc3ccccc3)cc2C(=O)N([C@H](C)CO)C[C@H]1C`, the lysis activity is 1.55% (inactive).

As for `CC(C)NC(=O)N[C@H]1CC[C@H](CC(=O)NC2Cc3ccccc3C2)O[C@H]1CO`, the lysis activity was -0.817% (inactive).

As to `O=C(C1CCC1)N1CCCCN2[C@H](CO)[C@H](c3ccc(-c4cccc(F)c4)cc3)[C@H]2C1`, the lysis activity was 4.53% (inactive).

In the case of `COc1cccc(S(=O)(=O)Nc2ccc3c(c2)[C@@H]2C[C@@H](CC(=O)NC4CCCCC4)O[C@H](CO)[C@@H]2O3)c1`, the lysis activity was 2.9% (inactive).

Consider `CCNC(=O)C[C@@H]1CC[C@H]2[C@@H](COc3ccc(NC(=O)c4ccccc4Cl)cc3C(=O)N2C)O1`, for which the lysis activity is 13.7% (inactive).

For `C[C@H]1CN([C@@H](C)CO)C(=O)c2cccc(NC(=O)Nc3ccccc3)c2O[C@@H]1CN(C)S(=O)(=O)c1ccc(F)cc1`, the lysis activity was -1.52% (inactive).

Regarding `COc1cccc(S(=O)(=O)N[C@H]2CC[C@@H](CC(=O)NCc3ccc(F)cc3)O[C@@H]2CO)c1`, the lysis activity is 3.95% (inactive).

Consider `O=C(N[C@H]1CC[C@@H](CCNS(=O)(=O)c2ccccc2)O[C@H]1CO)c1cccnc1`, for which the lysis activity is -5.13% (inactive).

Take `C[C@@H]1CN([C@@H](C)CO)C(=O)c2cc(NC(=O)Nc3ccc(F)cc3)ccc2O[C@H]1CN(C)CC1CCCCC1`: the lysis activity was -0.073% (inactive).

Regarding `CCCC#Cc1ccc2c(c1)O[C@@H](CN(C)C(=O)c1cccnc1)[C@H](C)CN([C@H](C)CO)S2(=O)=O`, the lysis activity was -4.36% (inactive).

Take `CN(C)C(=O)C[C@H]1CC[C@@H](NC(=O)C2CC2)[C@@H](CO)O1`: the lysis activity is -0.137% (inactive).

Regarding `COc1ccc(NC(=O)N[C@@H]2C=C[C@H](CC(=O)NC3CCC3)O[C@@H]2CO)cc1`, the lysis activity was -0.593% (inactive).

Turning to `C[C@@H]1CN([C@@H](C)CO)C(=O)Cc2cc(NS(=O)(=O)c3cccs3)ccc2O[C@@H]1CN(C)S(=O)(=O)c1ccc(F)cc1`, the lysis activity was -1.3% (inactive).

With `C[C@@H]1CCCCO[C@@H](CN(C)S(C)(=O)=O)[C@H](C)CN([C@@H](C)CO)C(=O)c2cc(NS(=O)(=O)c3cccs3)ccc2O1`, the lysis activity is 0.965% (inactive).

On to `C[C@@H]1CN([C@H](C)CO)C(=O)c2cc(NC(=O)CCCCCC(=O)Nc3ccccc3N)ccc2O[C@@H]1CN(C)Cc1ccncc1`, for which the lysis activity is 0.608% (inactive).

`O=C(C[C@H]1CC[C@H]2[C@@H](COC[C@H](O)CN2C(=O)Nc2ccc(Cl)cc2)O1)NCC1CC1`: the lysis activity is -8.94% (inactive).

In the case of `COc1ccccc1CNC(=O)C[C@H]1CC[C@@H]2[C@H](COC[C@H](O)CN2Cc2ccccc2)O1`, the lysis activity is -1.1% (inactive).

With `Cc1noc(C)c1NC(=O)Nc1ccc2c(c1)C(=O)N([C@@H](C)CO)C[C@@H](C)[C@H](CN(C)C)O2`, the lysis activity was -2.64% (inactive).

Turning to `CC(C)NC(=O)N(C)C[C@H]1Oc2c(NC(=O)c3ccncc3)cccc2C(=O)N([C@@H](C)CO)C[C@H]1C`, the lysis activity was -2.5% (inactive).

As for `COc1ccc(CN2[C@@H](CO)[C@@H]3c4ccccc4N(C(=O)Nc4ccccc4)C[C@@H]32)cc1`, the lysis activity is 0.269% (inactive).

Take `C[C@@H](NC(=O)C[C@@H]1C=C[C@@H](NC(=O)CN2CCOCC2)[C@H](CO)O1)c1ccccc1`: the lysis activity was 13.5% (inactive).

Regarding `COc1ccc(S(=O)(=O)N(C)C[C@H]2Oc3ccc(NC(=O)Nc4c(C)noc4C)cc3C(=O)N([C@H](C)CO)C[C@H]2C)cc1`, the lysis activity was -3.44% (inactive).

Regarding `CNC[C@H]1Oc2cc(C#Cc3ccccn3)ccc2S(=O)(=O)N([C@H](C)CO)C[C@@H]1C`, the lysis activity was -3.09% (inactive).

In the case of `O=C(C[C@H]1CC[C@H](NC(=O)C2CCC2)[C@@H](CO)O1)Nc1nccs1`, the lysis activity is 5.79% (inactive).

As to `O=C(C[C@@H]1CC[C@H](NC(=O)Nc2ccc(F)cc2)[C@H](CO)O1)NCc1ccccn1`, the lysis activity is -0.684% (inactive).

For `COc1ccccc1NC(=O)N[C@H]1CC[C@H](CCn2cc(-c3cccnc3)nn2)O[C@@H]1CO`, the lysis activity was -0.992% (inactive).

For `C[C@@H]1CN([C@H](C)CO)C(=O)CCCn2nncc2CO[C@@H]1CN(C)C`, the lysis activity is -1.91% (inactive).

Consider `COc1ccc(NC(=O)Nc2ccc3c(c2)C(=O)N([C@H](C)CO)C[C@@H](C)[C@H](CN(C)C(=O)Nc2ccc(C(F)(F)F)cc2)OCCCC[C@@H](C)O3)cc1`, for which the lysis activity is 1.63% (inactive).

With `CC(=O)N1[C@H](CO)[C@@H](c2ccc(-c3ccc(F)cc3)cc2)[C@H]1CNC(=O)C1CC1`, the lysis activity is -1.15% (inactive).

For `COC(=O)C[C@H]1C[C@H]2c3cc(NC(=O)Nc4ccccc4F)ccc3O[C@H]2[C@H](CO)O1`, the lysis activity was 11.5% (inactive).

As for `C[C@@H]1CCCCO[C@H](CN(C)C(=O)NC2CCCCC2)[C@@H](C)CN([C@H](C)CO)C(=O)c2cc(NS(C)(=O)=O)ccc2O1`, the lysis activity was 3.91% (inactive).

For the compound `C[C@H](NC(=O)C[C@@H]1C=C[C@H](NC(=O)CN2CCOCC2)[C@H](CO)O1)c1ccccc1`, the lysis activity is 131% (active).

With `CCCNC(=O)N1C[C@H](C)[C@@H](OC)CN(C)C(=O)c2ccc(NS(C)(=O)=O)cc2OC[C@@H]1C`, the lysis activity is 0.827% (inactive).

Regarding `C[C@@H](NC(=O)C[C@H]1CC[C@@H](NC(=O)Cc2ccccn2)[C@@H](CO)O1)c1ccccc1`, the lysis activity is 105% (active).

As for `O=C(c1ccccc1)N1CC[C@H]2[C@H](CO)Nc3ccc(-c4ccc(F)cc4)cc3[C@H]21`, the lysis activity was 21.5% (inactive).

For `C[C@H]1CN([C@@H](C)CO)C(=O)c2cc(NS(C)(=O)=O)ccc2O[C@H]1CN(C)C(=O)Nc1ccc(C(F)(F)F)cc1`, the lysis activity is 2.09% (inactive).

For `C[C@H]1CN([C@@H](C)CO)C(=O)c2cc(NS(=O)(=O)c3cn(C)cn3)ccc2O[C@H]1CN(C)CC1CCCCC1`, the lysis activity is -5.59% (inactive).

For the compound `CC(C)NC(=O)N(C)C[C@H]1Oc2cc(-c3cncnc3)ccc2S(=O)(=O)N([C@@H](C)CO)C[C@H]1C`, the lysis activity was -2.43% (inactive).

Consider `Cc1ccc(S(=O)(=O)N[C@H]2CC[C@@H](CC(=O)NCCCN(C)C)O[C@H]2CO)cc1`, for which the lysis activity is -1.04% (inactive).

`CO[C@@H]1CN(C)C(=O)c2ccc(NC(=O)C3CCC3)cc2OC[C@H](C)NC[C@H]1C`: the lysis activity was 1.85% (inactive).

Turning to `C[C@@H]1CN([C@@H](C)CO)C(=O)Cc2cc(NC(=O)NC3CCCCC3)ccc2O[C@H]1CN(C)C(=O)Nc1ccc(C(F)(F)F)cc1`, the lysis activity is 51.4% (inactive).

Turning to `COc1ccccc1C#Cc1ccc2c(c1)O[C@H](CN(C)Cc1cccnc1)[C@@H](C)CN([C@H](C)CO)S2(=O)=O`, the lysis activity was 3.3% (inactive).

With `C[C@H](CO)N1C[C@H](C)[C@H](CN(C)C(=O)Nc2ccc(C(F)(F)F)cc2)Oc2ccc(NC(=O)C3CC3)cc2C1=O`, the lysis activity is 8.67% (inactive).

As to `CC(OC(=O)c1cc2ccccc2[nH]1)C(=O)N(C)c1ccccc1` (centres undefined), the lysis activity was -1.83% (inactive).

Regarding `Cc1noc(C)c1NC(=O)Nc1ccc2c(c1)C(=O)N([C@@H](C)CO)C[C@H](C)[C@H](CN(C)CC1CCCCC1)O2`, the lysis activity was 80.5% (active).

For the compound `COCC(=O)N(C)C[C@@H]1Oc2cc(C#CCC(C)C)ccc2S(=O)(=O)N([C@@H](C)CO)C[C@@H]1C`, the lysis activity was 0.182% (inactive).

On to `C[C@@H]1CN([C@H](C)CO)S(=O)(=O)c2ccc(C3=CCCC3)cc2O[C@H]1CN(C)C(=O)c1ccccc1`, for which the lysis activity was 2.54% (inactive).
